The values that follow come from ChEMBL document CHEMBL1151207, “Enniatins of Fusarium sp. strain F31 and their inhibition of Botrytis cinerea spore germination” (2004).

Values after ≈ are worked out from the molar mass of the structure shown.

By MIC is commonly meant the lowest concentration that inhibits growth of the organism.

Test [1] has as its system Botrytis cinerea. The test is described as follows: Antifungal activity against Botrytis cinerea 98G1 assessed as drug level required for detectable inhibition of fungal growth after 24 hrs at 20 degC in darkness by microtiter plate method. It counts as functional. Put shortly:
(§1)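 B. cinerea 98G1 conidia (tomato leaf agar, near-UV induced sporulation, mesh-filtered) suspended at 10⁶ spores/mL in liquid Hagem, 100 μL per well over dried isolated enniatins or commercial enniatin mixture at 10, 25, 50, 75, 100 μg/mL. A620 read at inoculation and after 24 h at 20 ± 1 °C in darkness, plus stereomicroscope 4-rank scale; duplicate wells.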

Test [2] relates to Botrytis cinerea. Briefly: Antifungal activity against Botrytis cinerea 98G1 spore germination after 24 hrs at 20 degC in darkness by microtiter plate method. It counts as functional. The note with it: 98G1, 24 h. In short, it runs like this: as §1

In the case of `CC(C)[C@@H]1NC(=O)[C@@H](C(C)C)OC(=O)[C@H](C(C)C)N(C)C(=O)[C@@H](C(C)C)OC(=O)[C@H](C(C)C)N(C)C(=O)[C@@H](C(C)C)OC1=O` [ENNIATIN B2], the Activity in test [1] is over 100 µg/mL. This compound came in with an MIC in test [2] of over 100 µg/mL.

`CC(C)[C@H]1C(=O)O[C@H](C(C)C)C(=O)N(C)[C@@H](C(C)C)C(=O)O[C@H](C(C)C)C(=O)N(C)[C@@H](C(C)C)C(=O)O[C@H](C(C)C)C(=O)N1C` [ENNIATIN B]: the Activity in test [1] was found to be 100 µg/mL. Also, the MIC in test [2] was over 100 µg/mL.

In the case of `CC[C@H](C)[C@H]1C(=O)O[C@H](C(C)C)C(=O)N(C)[C@@H](C(C)C)C(=O)O[C@H](C(C)C)C(=O)N(C)[C@@H](C(C)C)C(=O)O[C@H](C(C)C)C(=O)N1C` [ENNIATIN B1], the Activity in test [1] is 25 µg/mL. 75 µg/mL (≈ 115 µM) was the least that counted as inhibitory in test [2] (MIC).

Take `CC[C@H]1C(=O)O[C@H](C(C)C)C(=O)N(C)[C@@H](C(C)C)C(=O)O[C@H](C(C)C)C(=O)N(C)[C@@H](C(C)C)C(=O)O[C@H](C(C)C)C(=O)N1C` [ENNIATIN K1]: the Activity in test [1] amounted to 100 µg/mL. Also, the MIC in test [2] was over 100 µg/mL.

As for `CC(C)[C@H]1C(=O)O[C@H](C(C)C)C(=O)N(C)[C@@H](C)C(=O)O[C@H](C(C)C)C(=O)N(C)[C@@H](C(C)C)C(=O)O[C@H](C(C)C)C(=O)N1C` [ENNIATIN J1], the Activity in test [1] is over 100 µg/mL. The MIC in test [2] was over 100 µg/mL.

With `CC(C)C[C@H]1C(=O)O[C@H](C(C)C)C(=O)N(C)[C@@H](C(C)C)C(=O)O[C@H](C(C)C)C(=O)N(C)[C@@H](C(C)C)C(=O)O[C@H](C(C)C)C(=O)N1C` [ENNIATIN B4], the Activity in test [1] amounted to 50 µg/mL. This compound returned an MIC in test [2] of over 100 µg/mL.
